Data taken from ChEMBL document CHEMBL4699451, “Discovery of BIIB068: A Selective, Potent, Reversible Bruton's Tyrosine Kinase Inhibitor as an Orally Efficacious Agent for Autoimmune Diseases” (J Med Chem, 2020).

Tests used:
[1] = Toxicity in cynomolgus monkey assessed as change in ECG measured up to 13 weeks; parameters: species or system Macaca fascicularis; conditions: in vivo, 2184 h
Procedure, shortened: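 GLP toxicity studies lasting up to 13 weeks, run in Sprague-Dawley rats and cynomolgus monkeys.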

[2] = Clearance in Sprague-Dawley rat at 1 mg/kg, iv relative to hepatic blood flow; type: ADME, organism-based; conditions: in vivo
[3] = Clearance in rat at 1 mg/kg, iv; type: ADME, organism-based; conditions: in vivo
[4] = Volume of distribution at steady state in rat at 1 mg/kg, iv; type: ADME, organism-based; conditions: in vivo, read-out: Vdss
Procedure, shortened: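 Intravenous dosing at 1 mg/kg in male SD rats, measured in triplicate; vehicle 40% NMP solution. Clearance expressed as %Qh.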

[5] = Aqueous solubility of compound in simulated gastric fluid at pH 2 by HPLC method; type: physicochemical
[6] = Volume of distribution at steady state in dog at 1 mg/kg, iv; type: ADME, organism-based, Canis lupus familiaris; conditions: in vivo, read-out: Vdss
Procedure, shortened: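 Intravenous dosing at 1 mg/kg; vehicle 70:30 PEG-400:H2O solution.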

[7] = Cmax in rat at 5 mg/kg, po; type: ADME, organism-based; parameters: route oral, dose 5 mg/kg; conditions: in vivo

CL [2]: 1% | clearance [3]: 3 mL/min/kg | Vd [4]: 0.2 L/kg | solubility [5]: > 100 µg/mL | Vd [6]: 1.2 L/kg | Cmax [7]: 2920 ng/mL
Structure (SMILES): Cc1cc(-c2ccnc(Nc3cnn(C)c3)n2)ccc1CNC(=O)N1CC(OC(C)C)C1
Activity [1]: Non-Toxic
